Assay results of several laboratories.
Lines come from different studies, so protocols differ.
DRD1: D(1A) dopamine receptor (DRD1, Homo sapiens, UniProt P21728)
Tyrosine-protein phosphatase YopH: Tyrosine-protein phosphatase YopH (Yersinia enterocolitica, UniProt P15273)

O=C(O)c1cc(-c2ccc([C@H]3C[C@H]4C[C@@H]3NC4=O)cc2)c2ccc(-c3ccc(C(F)(F)F)cc3)cc2c1
Ki (DRD1; cell-free assay, radioligand): 1.4 to 2.2 µM

[Na+].[Na+].[Na+].[O]=[V]([O-])([O-])[O-]
Ki (Tyrosine-protein phosphatase YopH; enzyme activity, inhibitor): 1.58 µM

C[C@H](N)Cc1ccccc1
Ki (Neuronal acetylcholine receptor subunit alpha-7 (Chrna7, Mus musculus, UniProt P49582); ligand displacement, radioligand; cell membranes): 49.7 µM

CNC(C)C(=O)c1ccccc1 (racemic)
EC50 (Sodium-dependent serotonin transporter (SLC6A4, Homo sapiens, UniProt P31645); calcium signal, agonist, fluorescence): 24.8 µM

NNC(=O)c1ccncc1
Ki (Adenosylmethionine-8-amino-7-oxononanoate aminotransferase (Mycobacterium tuberculosis, UniProt P9WQ81); enzyme activity, inhibitor): > 100 µM

CC(C)CCC[C@@H](C)[C@H]1CC[C@H]2[C@@H]3CC=C4C[C@@H](O)CC[C@]4(C)[C@H]3CC[C@]12C
Kd (hly (Listeria monocytogenes, UniProt P13128); binding; pH 5.5): 0.296 µM

CC=C1[C@H]2C=C(C)C[C@]1(N)c1cc(O)c(=O)[nH]c1C2
IC50 (Cholinesterase (BCHE, Equus caballus, UniProt P81908); enzyme activity, inhibitor, Ellman): 155 µM

O=C(O)c1cc(-c2ccc([C@@H]3C[C@@H]4C[C@H]3CN4)cc2)c2ccc(-c3ccc(C(F)(F)F)cc3)cc2c1
Ki (DRD1; cell-free assay, radioligand): 1.4 to 2.2 µM

CN(C)c1ccc(/C=C/c2cc(/C=C/c3ccc(N(C)C)cc3)n3n[n+](C)nc3n2)cc1
IC50 (Tyrosine-protein phosphatase YopH; enzyme activity, inhibitor): 4.44 µM
